Source: ChEMBL document CHEMBL1122766, “Synthesis and antitumor evaluation of some nitrosourea and nitrogen mustard amino acid derivatives” (J Med Chem, 1984)

Legend:
Mus musculus [1] = species: Mus musculus; experiment: Optimum dose for antitumor activity against leukemia L1210 in mice; assay type: functional
How it was run: (§1)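 Adult F1 (DBA/2 × C57Bl/6) mice inoculated ip with 10^5 L1210 cells on day 0, 8–10 mice per dose. Compound in olive oil (2–150 mg/kg) given day 1, repeated days 5 and 9 only in mice without toxicity. Daily mortality with autopsy. T/C × 100 from median survival; active if >125 and significant by Wilcoxon W test. Acute LD50 determined graphically.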

[2] = Therapeutic index in L1210 (murine leukemia) inoculated mice.; settings: mouse; read-out: TI
Mus musculus [3] = species: Mus musculus; experiment: Dose range for antitumor activity against leukemia L1210 in mice.; assay type: functional; how it was run: as §1
[4] = Median lethal dose in L1210 (murine luekemia) inoculated mice.; assay type: toxicity, organism-based; settings: mouse, in vivo
How it was run: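 Adult F1 (DBA/2 × C57Bl/6) mice inoculated ip with 10^5 L1210 cells on day 0; 8–10 mice per dose; compound in olive oil (2–150 mg/kg) on day 1, repeated days 5 and 9 only in mice without toxicity signs. Daily mortality, autopsy to separate leukemic from toxic deaths; acute LD50 determined graphically (98% confidence limits).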

Mus musculus [5] = species: Mus musculus; experiment: The oncostatic index (T=median survival time in the treated group of mice, C=median survival time in the control group X 100) was calculated; assay type: functional
How it was run: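 Mice (adult F1 DBA/2 × C57Bl/6) given 10^5 L1210 cells ip on day 0; 8–10 per dose group; olive-oil doses 2–150 mg/kg on day 1, repeated days 5 and 9 in non-toxic mice. T/C × 100 from median survival times, treated vs control. Active if >125 and significant by Wilcoxon W test; ∞ means >50% of group cured.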

Compound	OD (Mus musculus [1]) [mg/kg]	selectivity ratio [2]	Dose (Mus musculus [3]) [mg/kg]	LD50 [4] [mg/kg]	T/C (Mus musculus [5]) [%]
O=NN(CCCl)C(=O)N[C@H]1C(O)O[C@H](CO)[C@@H](O)[C@@H]1O (stereo partly specified) [CHLOROZOTOCIN]	15	2.5	25	35	
CC(O)C(NC(=O)N(CCCl)N=O)C(=O)NCCCl (stereo unspecified)	15	1.6	20	25	
O=NN(CCCl)C(=O)NC1CCCCC1 [LOMUSTINE]			10	30	
CC(C)CC(NC(=O)N(CCCl)N=O)C(=O)NCCCl (stereo unspecified)	35	1.8	50	64	
CC(NC(=O)N(CCCl)N=O)C(=O)NCCCl (stereo unspecified)	20	1.75	30	35	
CCC(C)C(NC(=O)N(CCCl)N=O)C(=O)NCCCl (stereo unspecified)	50	2.6	75	130	
CN(CC(=O)NCCCl)C(=O)N(CCCl)N=O	200	2	280	400	
CC1(C)O[C@@H]2[C@H](O1)[C@@H](COC(=O)c1ccc([N+](=O)[O-])cc1)O[C@H]2NC(=O)N(CCCl)N=O	20	4.5	30	90	
O=NN(CCCl)C(=O)NCCCC(=O)NCCCl	35	3.6	50		
O=NN(CCCl)CCSSCCN(CCCl)N=O	30	2.5	50	75	
CSCCC(NC(=O)N(CCCl)N=O)C(=O)NCCCl (stereo unspecified)	20	1.6	30	32	
O=NN(CCCl)C(=O)NC(Cc1c[nH]c2ccccc12)C(=O)NCCCl (stereo unspecified)	27	2.4	35	65	
O=NN(CCCl)C(=O)NC(Cc1ccccc1)C(=O)NCCCl (stereo unspecified)	50	1.6	60	80	
NC(=O)CC(NC(=O)N(CCCl)N=O)C(=O)NCCCl (stereo unspecified)	20	1.75	30	35	
O=NN(CCCl)C(=O)N1CCCC1C(=O)NCCCl (stereo unspecified)			35	80	194
O=NN(CCCl)C(=O)NC(Cc1ccc(O)cc1)C(=O)NCCCl (stereo unspecified)			25	40	211
O=NN(CCCl)C(=O)NCC(=O)NCCCl	12	2	20	25	
O=NN(CCCl)C(=O)NCCC(=O)NCCCl	35	2.9	50		
